# Measured values: ChEMBL document CHEMBL5724801, “EUbOPEN Chemogenomics Library - Multiplex” (2024)
# Values joined by “and” are separate entries in the source; they are usually repeats but may differ in a detail not shown here. Identical values can stand only once.
# Test system: HEK-293T
# Test: Multiplex assay against HEK293T
# Type: toxicity, cell-based
# Settings: human
# Summary of the method: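 On a CQ1 microscope at 37°C and 5% CO2, live cells were imaged after compound addition. They had been stained at seeding with Hoechst33342, BioTracker Green Microtubule Cytoskeleton Dye, MitoTracker Red and Annexin V Alexa Fluor 680. CellPathfinder machine-learning gating assigned cells to Hoechst high-intensity objects or normal cells, normal cells to healthy, pyknosed or fragmented nuclei, and pyknosed cells to mitotic or apoptotic. Tubulin, mitochondrial-mass and membrane-permeability phenotypes are per cents of healthy-nucleus cells.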
# [1] = 12 h, 1 µM, compound concentration 1 uM
# [2] = 12 h, 10 µM, compound concentration 10 uM
# [3] = 24 h, 1 µM, compound concentration 1 uM
# [4] = 24 h, 10 µM, compound concentration 10 uM
# [5] = 48 h, 1 µM, compound concentration 1 uM
# [6] = 48 h, 10 µM, compound concentration 10 uM
structure (smiles),measurement,setting,value
O=C(Nc1ccccc1Br)N[C@@H]1CCN(c2ccc(C(F)(F)F)cn2)C1 [SB-705498],Population Apoptotic (%),[1],7.52% and 7.03%
same,Population Fragmented Nuclei (%),[1],0.88% and 1.23%
same,Population Hoechst High Intensity Objects (%),[1],0.29% and 0%
same,Population Membrane Permeable-Phenotype (%),[1],0.99% and 0%
same,Population Mitochondria Different-Phenotype (%),[1],31.53% and 18.75%
same,Population Mitotic Cells (%),[1],92.48% and 92.97%
same,Population Normal (%),[1],99.71% and 100%
same,Population Pyknosed Nuclei (%),[1],39.23% and 79.01%
same,Total Cell Count,[1],340 and 162
same,Population Apoptotic (%),[2],12.68% and 20.16%
same,Population Fragmented Nuclei (%),[2],2.69% and 4.05%
same,Population Hoechst High Intensity Objects (%),[2],1.52% and 0%
same,Population Membrane Permeable-Phenotype (%),[2],0.9% and 7.69%
same,Population Mitochondria Different-Phenotype (%),[2],31.53% and 23.08%
same,Population Mitotic Cells (%),[2],87.32% and 79.84%
same,Population Normal (%),[2],98.48% and 100%
same,Population Pyknosed Nuclei (%),[2],54.62% and 87.16%
same,Population Tubulin-Different-Phenotype (%),[2],17.12% and 46.15%
same,Total Cell Count,[2],264 and 148
same,Population Apoptotic (%),[3],16.92% and 17.07%
same,Population Fragmented Nuclei (%),[3],1.6% and 1.17%
same,Population Healthy Nuclei (%),[3],75.22% and 26.9%
same,Population Hoechst High Intensity Objects (%),[3],0.18% and 0%
same,Population Membrane Permeable-Phenotype (%),[3],2.37% and 2.17%
same,Population Mitochondria Different-Phenotype (%),[3],11.37% and 2.17%
same,Population Mitotic Cells (%),[3],83.08% and 82.93%
same,Population Normal (%),[3],99.82% and 100%
same,Population Tubulin-Different-Phenotype (%),[3],10.9% and 6.52%
same,Population Apoptotic (%),[4],24.63% and 21.09%
same,Population Fragmented Nuclei (%),[4],1.27% and 4.24%
same,Population Hoechst High Intensity Objects (%),[4],0%
same,Population Membrane Permeable-Phenotype (%),[4],0%
same,Population Mitochondria Different-Phenotype (%),[4],24.71% and 20%
same,Population Mitotic Cells (%),[4],75.37% and 78.91%
same,Population Normal (%),[4],100%
same,Population Pyknosed Nuclei (%),[4],34.01% and 77.58%
same,Population Tubulin-Different-Phenotype (%),[4],37.65% and 16.67%
same,Total Cell Count,[4],394 and 165
same,Population Apoptotic (%),[5],9.6% and 17.81%
same,Population Fragmented Nuclei (%),[5],2.88% and 0.56%
same,Population Healthy Nuclei (%),[5],86.22% and 58.66%
same,Population Hoechst High Intensity Objects (%),[5],0%
same,Population Membrane Permeable-Phenotype (%),[5],6.98% and 0.95%
same,Population Mitochondria Different-Phenotype (%),[5],12.34% and 27.62%
same,Population Mitotic Cells (%),[5],90.4% and 82.19%
same,Population Normal (%),[5],100%
same,Population Fragmented Nuclei (%),[6],1.84% and 0.57%
same,Population Healthy Nuclei (%),[6],83.54% and 53.41%
same,Population Hoechst High Intensity Objects (%),[6],0%
same,Population Membrane Permeable-Phenotype (%),[6],4.13% and 5.32%
same,Population Mitochondria Different-Phenotype (%),[6],29.2% and 45.74%
same,Population Mitotic Cells (%),[6],95.28% and 80.25%
same,Population Normal (%),[6],100%
N[C@@]1(C(=O)O)CO[C@H]2[C@H](C(=O)O)[C@H]21 [LY-379268],Population Apoptotic (%),[1],40% and 42%
same,Population Fragmented Nuclei (%),[1],6%
same,Population Healthy Nuclei (%),[1],81% and 80%
same,Population Hoechst High Intensity Objects (%),[1],5% and 10%
same,Population Membrane Permeable-Phenotype (%),[1],0% and 1%
same,Population Mitochondria Different-Phenotype (%),[1],38% and 57%
same,Population Mitotic Cells (%),[1],60% and 57%
same,Population Normal (%),[1],94% and 89%
same,Population Pyknosed Nuclei (%),[1],12%
same,Population Tubulin-Different-Phenotype (%),[1],26% and 18%
same,Total Cell Count,[1],396 and 411
same,Population Apoptotic (%),[2],27% and 52%
same,Population Fragmented Nuclei (%),[2],10% and 8%
same,Population Healthy Nuclei (%),[2],78% and 79%
same,Population Hoechst High Intensity Objects (%),[2],8% and 7%
same,Population Membrane Permeable-Phenotype (%),[2],0%
same,Population Mitochondria Different-Phenotype (%),[2],33% and 51%
same,Population Mitotic Cells (%),[2],72% and 47%
same,Population Normal (%),[2],91% and 92%
same,Population Pyknosed Nuclei (%),[2],10% and 12%
same,Population Tubulin-Different-Phenotype (%),[2],31% and 18%
same,Total Cell Count,[2],437 and 380
same,Population Apoptotic (%),[3],30% and 29%
same,Population Fragmented Nuclei (%),[3],8% and 7%
same,Population Healthy Nuclei (%),[3],79% and 83%
same,Population Hoechst High Intensity Objects (%),[3],2% and 7%
same,Population Membrane Permeable-Phenotype (%),[3],0%
same,Population Mitochondria Different-Phenotype (%),[3],21% and 31%
same,Population Mitotic Cells (%),[3],70%
same,Population Normal (%),[3],97% and 92%
same,Population Pyknosed Nuclei (%),[3],11% and 9%
same,Population Tubulin-Different-Phenotype (%),[3],20% and 13%
same,Total Cell Count,[3],517 and 481
same,Population Apoptotic (%),[4],36% and 43%
same,Population Fragmented Nuclei (%),[4],10% and 8%
same,Population Healthy Nuclei (%),[4],79% and 82%
same,Population Hoechst High Intensity Objects (%),[4],6% and 8%
same,Population Membrane Permeable-Phenotype (%),[4],0%
same,Population Mitochondria Different-Phenotype (%),[4],24% and 39%
same,Population Mitotic Cells (%),[4],63% and 56%
same,Population Normal (%),[4],93% and 91%
same,Population Pyknosed Nuclei (%),[4],9%
same,Population Tubulin-Different-Phenotype (%),[4],15%
same,Total Cell Count,[4],551 and 470
same,Population Apoptotic (%),[5],26% and 33%
same,Population Fragmented Nuclei (%),[5],13% and 10%
same,Population Healthy Nuclei (%),[5],79% and 81%
same,Population Hoechst High Intensity Objects (%),[5],3% and 7%
same,Population Membrane Permeable-Phenotype (%),[5],1% and 0%
same,Population Mitochondria Different-Phenotype (%),[5],15% and 22%
same,Population Mitotic Cells (%),[5],73% and 66%
same,Population Normal (%),[5],97% and 92%
same,Population Pyknosed Nuclei (%),[5],6% and 7%
same,Population Tubulin-Different-Phenotype (%),[5],9% and 14%
same,Total Cell Count,[5],866 and 611
same,Population Apoptotic (%),[6],24% and 25%
same,Population Fragmented Nuclei (%),[6],16% and 11%
same,Population Healthy Nuclei (%),[6],75% and 80%
same,Population Hoechst High Intensity Objects (%),[6],4%
same,Population Membrane Permeable-Phenotype (%),[6],1% and 0%
same,Population Mitochondria Different-Phenotype (%),[6],18% and 19%
same,Population Mitotic Cells (%),[6],75%
same,Population Normal (%),[6],95%
same,Population Pyknosed Nuclei (%),[6],7%
same,Population Tubulin-Different-Phenotype (%),[6],10% and 9%
same,Total Cell Count,[6],781 and 689
